According to article PMC4028361 (Immunity, 2014):
Like-named read-outs stand apart in the source and are kept apart here.

What was measured:
[1] = test system: human Vγ9Vδ2 T cells; type: cell-based
Method in brief: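 Target HEK cells had endogenous BTN3A silenced by shRNA and were transiently re-transfected with BTN3A isoforms or position-351 mutants. Cells were pretreated 2 h at 37°C with anti-CD277 agonist mAb 20.1 or zoledronate, washed extensively, then cocultured 4 h at 37°C with polyclonal Vγ9Vδ2 T cells in complete RPMI with 10 μM monensin and labelled anti-CD107a. Cells were then stained for Vδ2 TCR and read by flow cytometry.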

[2] = target: BTN3A1 B30.2 charge reversal mutant (H378D, K393D, R412E, R418E, R469E) (Homo sapiens, UniProt O00481, H408D/K423D/R442E/R448E/R499E); assay: Isothermal titration calorimetry, B30.2 charge reversal mutant; type: binding; settings: ITC; 25μM protein in cell, 500μM pAg in syringe
Sequence of BTN3A1 B30.2 charge reversal mutant (H378D, K393D, R412E, R418E, R469E) (O00481 322-513 H408D/K423D/R442E/R448E/R499E): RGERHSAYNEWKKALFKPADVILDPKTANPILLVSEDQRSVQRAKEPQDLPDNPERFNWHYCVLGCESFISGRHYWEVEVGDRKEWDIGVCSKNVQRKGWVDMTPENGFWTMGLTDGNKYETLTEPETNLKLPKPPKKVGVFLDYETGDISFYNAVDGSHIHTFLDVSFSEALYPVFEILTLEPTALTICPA

[3] = target: extracellular domain of BTN3A1 (Homo sapiens, UniProt O00481); assay: Isothermal titration calorimetry, pAg binding to BTN3A1 extracellular domain; settings: ITC at multiple temperatures (25°C, 15°C); 100μM protein, 2mM cHDMAPP
Sequence of extracellular domain of BTN3A1 (O00481 30-254 limits assumed): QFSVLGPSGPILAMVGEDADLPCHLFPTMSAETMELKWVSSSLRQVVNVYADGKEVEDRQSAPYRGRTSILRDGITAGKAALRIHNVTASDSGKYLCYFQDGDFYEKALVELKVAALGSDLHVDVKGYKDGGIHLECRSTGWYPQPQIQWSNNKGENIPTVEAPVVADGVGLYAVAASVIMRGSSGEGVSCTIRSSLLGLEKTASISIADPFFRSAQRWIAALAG

[4] = target: G115 Vγ9Vδ2 TCR / BTN3A1 extracellular domain (Homo sapiens, UniProt O00481); type: binding; settings: SPR; 1mM cHDMAPP co-injected
Sequence of G115 Vγ9Vδ2 TCR / BTN3A1 extracellular domain (O00481 30-254): as the sequence (O00481 30-254 limits assumed) above
Method in brief: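 G115 Vγ9Vδ2 TCR was C-terminally biotinylated and multimerized at a 60:1 ratio onto streptavidin-conjugated AmDex polymers. Serial dilutions from 1 ug/ml to 0.03125 ug/ml were injected over immobilized […] BTN3A1, with murine T22 protein also immobilized.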

Structure (SMILES)	Vγ9Vδ2 T cell stimulation (CD107a) ([1]; BTN3A-silenced cells re-expressing BTN3A1_H351R)	Vγ9Vδ2 T cell stimulation (CD107a) ([1]; BTN3A-silenced cells re-expressing BTN3A3_R351H)	binding to B30.2 charge reversal mutant [2]	binding to the complete extracellular domain of BTN3A1 [3]	effect of co-injection on G115 AmDex TCR interaction with immobilized BTN3A1 [4]
O=P(O)(O)C(O)(Cn1ccnc1)P(=O)(O)O [zoledronate, Zoledronic acid monohydrate]	unable to mediate NBP induced stimulation	able to mediate NBP induced stimulation	–	–	–
C/C(=C\CCP(=O)(O)OP(=O)(O)O)CO [cHDMAPP, hydroxy-methyl-butyl-pyrophosphonate]	–	–	no detectable binding	unable to detect binding	did not alter observed interactions
